Source: PubChem BioAssay
Hits are enriched below; roughly 3.7% of the tested compounds scored in any of these assays.
hERG rescue = hERG (human) protection from proarrhythmic block | activation (rescue from dofetilide block), less the hit threshold, % at 10 µM | Q12809 | 310,000 compounds, 0.51% hits | CHO-hERG, FluxOR thallium flux, dofetilide IC70 present;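 active means activation above the mean of controls blocked by dofetilide plus 5 SD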;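 further: thallium influx through hERG after potassium depolarization seen as dye fluorescence rise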
KCNK3 inh = human KCNK3 channel inhibition, primary screen. 340,000 compounds, 0.84% hits. B-score at 10 µM. O14649. CHO-KCNK3 thallium flux, FluxOR fluorescence; stronger effect = lower value;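 active means B-score under library mean minus 4 SD, starting fluorescence ratio at most library mean plus 5 SD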;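 further: more negative B-score means stronger inhibition of thallium flux through KCNK3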
Target sequence (O14649 whole entry, looked up): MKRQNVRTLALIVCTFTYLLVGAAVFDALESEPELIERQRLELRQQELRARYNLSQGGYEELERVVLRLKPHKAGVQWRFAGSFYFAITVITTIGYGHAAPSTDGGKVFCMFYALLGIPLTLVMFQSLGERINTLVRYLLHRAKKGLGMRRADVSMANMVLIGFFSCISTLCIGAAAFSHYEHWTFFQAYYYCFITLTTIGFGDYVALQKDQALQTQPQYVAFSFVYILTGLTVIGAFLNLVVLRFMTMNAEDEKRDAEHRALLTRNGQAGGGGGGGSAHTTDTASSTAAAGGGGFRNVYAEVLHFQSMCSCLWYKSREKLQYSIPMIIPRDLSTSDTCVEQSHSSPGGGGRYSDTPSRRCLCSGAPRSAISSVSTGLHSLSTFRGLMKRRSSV
KCNQ1 act = potentiators or activators of human KCNQ1 potassium channel. B-score at 10 µM. P51787. 310,000 compounds, 0.35% hits. CHO-K1 KCNQ1, thallium flux FluxOR fluorescence; stronger effect = higher value. AID 2648;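 active means fluorescence ratio B-score, a plate-corrected score, at least three library SD, with initial intensity B-score within 5 SD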
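Assay system: stable KCNQ1 CHO-K1 line; medium: assay buffer, equal DMSO in all wells; timing: 90 min dye loading and 20 min compound exposure, both at room temperature; technique: kinetic FluxOR thallium fluorescence, 10-s 1-Hz baseline, 110-s post-stimulus read; read-out basis: B score of baseline-normalized fluorescence ratio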
Kir21 block = Kir2.1 (mouse) channel inhibition; HEK293-Kir2.1, FluxOR thallium flux fluorescence; stronger effect = lower value; B-score at 10 µM; 310,000 compounds, 0.85% hits; AID 1672;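 active means fluorescence ratio B-score at or below minus 3 SD of library scores, with starting-brightness B-score within 2 SD, cut at about -4.2 in these data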;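 further: channel flux triggered by added potassium and thallium sulfate stimulus; B-score of peak minus minimum fluorescence over baseline after thallium stimulus; more negative B-score means stronger Kir2.1 block with less thallium influx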
KCNK9 inh-1 = human KCNK9 channel inhibition; Q9NPC2; HEK293 KCNK9, FluxOR thallium flux fluorescence; stronger effect = lower value; B-score at 10 µM; 310,000 compounds, 1.2% hits; AID 488922;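 active means ratio B-score over 3 SD below the library mean, with starting fluorescence within 5 SD of its mean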;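 further: negative B-score means less thallium flux so channel inhibition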
KCNQ1 block = inhibitors of human KCNQ1 potassium channel | B-score at 10 µM | 310,000 compounds, 1.3% hits | CHO-K1 KCNQ1, FluxOR thallium flux fluorescence; stronger effect = higher value;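 active means compounds whose thallium flux B-score, printed positive for inhibition, exceeds three library SD while starting fluorescence stays within three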;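 further: channel opened by potassium depolarization with thallium stimulus after 20 min compound exposure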
hERG ctr = blocks human hERG, in counter-screen for Kir2.1 inhibitors | shares compounds with Kir21 block | hERG-expressing cells, thallium flux | inhibition, % at 10 µM | 320 compounds, 20% hits | AID 2236;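 further: host cells are CHO cells stably expressing hERG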
KCNK9 inh-2 = selectivity of Kir2.1 inhibitors: effect on human KCNK9; 320 compounds, 5% hits; shares compounds with Kir21 block; KCNK9-expressing cells, ion flux inhibition; inhibition, % at 10 µM
Kir2-1 patch inh = inhibitors of mouse Kir2.1 potassium channel. inhibition, % at 25 µM. 320 compounds, 71% hits. shares compounds with Kir21 block. Kir2.1 cells, automated patch-clamp current inhibition
* hit, by the source's call; i = inactive; . = no result shown. Unless noted, how the calls were made is not given here.

SMILES | hERG rescue | KCNK3 inh | KCNQ1 act | Kir21 block | KCNK9 inh-1 | KCNQ1 block | hERG ctr | KCNK9 inh-2 | Kir2-1 patch inh
CCN(c1cccc(C)c1)S(=O)(=O)c1ccc2c(c1)NC(=O)CS2 | -9.0 | i | i | -5.88* | i | i | i | i | i
COc1ccccc1C(=O)Nc1cc(Cl)ccc1O | -5.5 | i | i | 0.24 | i | i | . | . | .
Cc1cccc(CNC(=O)c2ccc3nc(Cc4ccccc4F)oc3c2)n1 | -8.4 | i | i | 0.36 | i | i | . | . | .
CC(C)(C)NC(=O)C(c1cccs1)N(Cc1ccc(F)cc1)C(=O)c1csnn1 (stereo not given) | -2.4 | i | i | -1.5 | i | i | . | . | .
O=S(=O)(c1ccc(F)cc1)N1CCCc2ccccc21 | -6.2 | . | i | -5.99* | i | i | i | i | 19.2%*
CNCCCCOc1ccccc1Cc1ccccc1 | -9.4 | . | i | -8.82* | i | i | i | i | 30.3%*
COc1ccc(CNCc2cccc3ccccc23)cc1 | 0.1 | i | i | . | i | i | i | i | .
NC(=O)C1=C[C@@H](C2CCCCC2)C[C@@H](OCc2ccc(CO)cc2)O1 | -9.6 | i | i | -7.7* | i | i | i | i | 25.8%*
O=C(O)c1cccc(CSc2nc(-c3ccccc3)cc(C(F)(F)F)n2)c1 | -17.5 | i | i | 0.09 | i | i | . | . | .
CN(CCOc1cccc(C(F)(F)F)c1)Cc1ccccc1 | -13.0 | i | i | 1.3 | i | i | . | . | .
COc1ccc(C(C)=O)cc1CN1C(=O)NC(c2ccccc2)(c2ccccc2)C1=O | -4.0 | i | i | -0.72 | i | i | . | . | .
COc1ccc(Oc2c(-c3ccc(O)cc3O)n[nH]c2C)cc1 | -9.9 | i | i | -5.71* | i | i | i | i | 0.2%*
CC(C)CCn1c2ccccc2c2cc(CC(N)=O)ccc21 | -5.7 | i | i | 4.01 | i | i | i | i | i
CCn1cc(C(=O)Nc2ncccc2O)c(=O)c2cc(F)c(N3CCN(C(=O)c4ccco4)CC3)cc21 | -9.1 | i | i | -2.34 | i | i | . | . | .
CSc1ccc(CNCC(O)c2ccccc2)cc1 (stereo not given) | -5.5 | i | i | -6.18* | i | i | i | i | 54.1%*
CCn1c(Sc2ccc(N)cc2Cl)nc2ccccc21 | -2.6 | i | i | -6.29* | i | i | i | i | 21.3%*
Oc1ccc(Nc2nc(N3CCCC3)c3ccccc3n2)cc1 | -13.0 | i | i | -7.51* | i | i | 64.0%* | i | i
COc1ccccc1CCNC(=O)CCn1nc(C)c2c(C)n(-c3ccccc3)nc2c1=O | -13.7 | i | i | -0.06 | i | i | . | . | .
c1ccc(Cn2c(SCc3nc4ccccc4s3)nnc2-c2ccco2)cc1 | -20.8 | i | i | -7.03* | i | i | i | i | 13.4%*
Cc1ccc(NC(=O)CSCC(=O)NCc2cccc(C(F)(F)F)c2)cc1 | -6.7 | i | i | 0.43 | i | i | . | . | .
CCn1c(SCC(=O)NC(C)c2ccccc2)nc2ccccc21 (stereo not given) | -9.2 | i | i | -3.42 | i | i | . | . | .
CCNC(=S)/N=C(/Nc1ccccc1)Nc1nc(C)cc(C)n1 | -7.7 | i | i | 2.49 | i | i | i | i | i
CC(C)CC(=O)Nc1nnc(S(=O)(=O)Nc2ccccc2)s1 | -5.8 | i | i | 0.63 | i | i | . | . | .
OC(CNCCc1ccccc1)c1ccccc1 (stereo not given) | -1.3 | i | i | -9.65* | i | i | i | i | 49.8%*
O=C(NNC(=O)C1CC(c2cccs2)=NO1)Nc1ccc(Cl)cc1 (stereo not given) | -10.2 | i | i | -0.11 | i | i | . | . | .
SMILES | hERG rescue | KCNK3 inh | KCNQ1 act | Kir21 block | KCNK9 inh-1 | KCNQ1 block | hERG ctr | KCNK9 inh-2 | Kir2-1 patch inh
Cc1nc(N2CCN(Cc3ccccc3)CC2)nc2c1C(=O)CC(C)C2 (stereo not given) | -15.3 | i | i | -7.12* | i | i | i | i | 8.9%*
CCN(CC)CCCN(C(=O)c1ccc(OC)cc1)c1nc(-c2ccc(OC)cc2)cs1 | -13.8 | i | i | -6.07* | i | i | i | i | i
O=C(COC(=O)CNC(=O)c1cccs1)Nc1ccc(C(F)(F)F)cc1[N+](=O)[O-] | -17.4 | i | i | 1 | i | i | . | . | .
CC(C)(C)OC(=O)NCCc1nnc(SCc2ccc(Cl)cc2)o1 | -17.6 | i | i | -16.2* | i | i | i | i | 73.8%*
CC(C)(Oc1ccc(Cl)cc1)C(=O)OCC(=O)NCCc1ccccc1 | -14.0 | i | i | -6.36* | i | i | i | i | 39.3%*
CC(=O)Nc1ccc2oc(-c3ccccc3Br)nc2c1 | -6.5 | i | i | 0.13 | i | i | . | . | .
O=S(=O)(c1ccc(Cl)cc1)N1CCSC1c1ccco1 (stereo not given) | -8.7 | i | i | -6.54* | i | i | i | i | 21.1%*
COc1ccc(CCNC(=O)C(C)SCc2ccccc2)cc1 (stereo not given) | -10.3 | i | i | -7.49* | i | i | i | i | 56.0%*
Cc1cc(C(=O)NNC(=O)CCCOc2ccccc2)c(C)o1 | -18.1 | i | i | -0.76 | i | i | . | . | .
OCC[C@@H]1C[C@H](O)[C@@H](O)[C@@]2(OCCCc3ccccc32)O1 | -2.2 | i | i | -1.78 | i | i | . | . | .
O=S(=O)(c1ccccc1)N1CCCc2ccccc21 | -0.7 | . | i | -6.45* | i | i | i | i | 22.1%*
CC(CCc1ccccc1)NC(=O)CC(C)c1ccccc1 (stereo not given) | -4.7 | i | i | -7.99* | i | i | i | i | 38.5%*
c1ccc(-c2ccccc2OCCOCCN2CCc3ccccc3C2)cc1 | -16.2 | i | i | -8.31* | i | i | 66.0%* | i | 39.1%*
CCOc1cc(/C=N/N=C(N)N)ccc1OCc1ccc(Cl)cc1 | -27.6 | i | i | -16.3* | i | 9* | 60.0%* | i | i
CC1CN(C(=O)CCC(=O)NCCCN2CCN(Cc3ccccc3)CC2)c2cc(Cl)ccc2O1 (stereo not given) | -10.5 | i | i | -6.31* | i | i | 64.0%* | i | 9.3%*
CCOC(=O)c1cccc(Nc2ncnc3ccc(C)cc23)c1 | -10.2 | i | i | -6.05* | i | i | i | i | 32.4%*
